Data on 14 compounds can be found in publication PMC9322249 (Journal of Food and Drug Analysis, 2017).

Experiment [1] in a line: Thiobarbituric acid reactive substances. The conditions noted are these: for TBARS: BHTE units, X = EO or compound. The method in brief: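 TBARS formation by oxidation measured in soybean lecithin homogenate as lipid-rich medium, by a published method, in triplicate. Values are expressed as μmol BHTE/mL EO, mean ± SD, with ANOVA/Tukey's HSD (p < 0.05).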
Another experiment is described as follows: Reducing power. The conditions noted are these: AAE units; X = EO or compound. The method in brief: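 Reduction of potassium ferricyanide by the oils and individual components, by a published method, in triplicate. Results are reported as ascorbic acid equivalents per volume of EO, mean ± SD, with ANOVA/Tukey's HSD (p < 0.05).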
The nature of experiment [2]: DPPH radical scavenging capacity. The conditions noted are these: TEAC units; X = EO or compound. The method, boiled down:
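DPPH radical scavenging by essential oils and individual components, by a published method, in triplicate. Values are expressed as μmol TE/mL EO and given as mean ± SD, with ANOVA/Tukey's HSD at p < 0.05.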
On the technique in general: DPPH is a stable violet radical that fades when it is reduced.

The nature of experiment [3]: ABTS radical cation bleaching assay. The conditions noted are these: TEAC units; X = EO or compound. The method in brief: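 ABTS radical cation (ABTS•+) bleaching by essential oils and their individual components, run in triplicate by a published method. Results are given as mean ± SD, compared by ANOVA with Tukey's HSD (p < 0.05).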
The nature of another experiment: Chelating power. The conditions noted are these: for ChP: EDTAE units, X = EO or compound. The method, boiled down: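 Ferrous ion chelation by essential oils and their major components, by a published method, in triplicate. Results are expressed as EDTA equivalents per volume of EO, mean ± SD, with ANOVA/Tukey's HSD (p < 0.05).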
Experiment [4] in a line: Oxygen radical absorption capacity. The conditions noted are these: TEAC units; X = EO or compound. The method, boiled down:
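Peroxyl radical (ROO) scavenging by the oils and individual components, following a published ORAC method, in triplicate. Data are mean ± SD, with significance by ANOVA/Tukey's HSD (p < 0.05).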

On to `CC12CCC(CC1)C(C)(C)O2` [1,8-Cineole], for which the TBARS entry in experiment [1] is listed as “N/D (Activity lower than 0.05 units at a maximum assay concentration of 100 mM)”. For the same compound, the RdP result in “Reducing power” was “N/D (Activity lower than 0.05 units at a maximum assay concentration of 100 mM)”. Further, the DPPH entry in experiment [2] is recorded as “N/D (Activity lower than 0.05 units at a maximum assay concentration of 100 mM)”. The ABTS in experiment [3] turned out to be 0.2 ± 0.0 μmol TE/mL X. Moreover, in “Chelating power”, the ChP stood at 6.7 ± 0.4 μmol EDTAE/mL X. For the same compound, the ORAC entry in experiment [4] is “N/D (Activity lower than 0.05 units at a maximum assay concentration of 100 mM)”.
Take `CC1(C)C2CCC1(C)C(O)C2` (stereo not drawn) [Borneol]: the TBARS entry in experiment [1] is reported as “N/D (Activity lower than 0.05 units at a maximum assay concentration of 100 mM)”. Also, in the experiment “Reducing power”, the RdP result was “N/D (Activity lower than 0.05 units at a maximum assay concentration of 100 mM)”. Also, the DPPH result in experiment [2] was “N/D (Activity lower than 0.05 units at a maximum assay concentration of 100 mM)”. Further, the ABTS entry in experiment [3] was “N/D (Activity lower than 0.05 units at a maximum assay concentration of 100 mM)”. Besides, the ChP entry in the experiment “Chelating power” is “N/D (Activity lower than 0.05 units at a maximum assay concentration of 100 mM)”. For the same compound, the ORAC entry in experiment [4] is “N/D (Activity lower than 0.05 units at a maximum assay concentration of 100 mM)”.
On to `C=C1C2CCC(C2)C1(C)C` (stereo not drawn) [Camphene], for which the TBARS result in experiment [1] is recorded as “N/D (Activity lower than 0.05 units at a maximum assay concentration of 100 mM)”. Further, the RdP in the experiment “Reducing power” came out at 3238.9 ± 157.4 μmol AAE/L X. The DPPH entry in experiment [2] is reported as “N/D (Activity lower than 0.05 units at a maximum assay concentration of 100 mM)”. Also, the ABTS in experiment [3] is recorded as 0.8 ± 0.0 μmol TE/mL X. Also, the ChP in the experiment “Chelating power” is given as 9.9 ± 0.7 μmol EDTAE/mL X. Moreover, in experiment [4], the ORAC entry is given as “N/D (Activity lower than 0.05 units at a maximum assay concentration of 100 mM)”.
Compound `Cc1ccc(C(C)C)cc1O` [Carvacrol] had a TBARS in experiment [1] of 600.7 ± 102.2 μmol BHTE/mL X. The compound further gave a RdP in the experiment “Reducing power” of 3239.6 ± 143.0 μmol AAE/L X. The compound also returned a DPPH in experiment [2] of 34.9 ± 2.5 μmol TE/mL X. For the same compound, the ABTS in experiment [3] is listed as 7804.4 ± 268.1 μmol TE/mL X. Moreover, in the experiment “Chelating power”, the ChP result is reported as “N/D (Activity lower than 0.05 units at a maximum assay concentration of 100 mM)”. Besides, the ORAC in experiment [4] is 2.8 ± 0.1 μmol TE/μL X.
Take `C=CC(=C)CCC=C(C)C` [Myrcene]: the TBARS result in experiment [1] is “N/D (Activity lower than 0.05 units at a maximum assay concentration of 100 mM)”. Further, in “Reducing power”, the RdP entry is “N/D (Activity lower than 0.05 units at a maximum assay concentration of 100 mM)”. The DPPH result in experiment [2] is given as “N/D (Activity lower than 0.05 units at a maximum assay concentration of 100 mM)”. The ABTS result in experiment [3] is given as “N/D (Activity lower than 0.05 units at a maximum assay concentration of 100 mM)”. The same compound showed a ChP in the experiment “Chelating power” of 14.4 ± 1.0 μmol EDTAE/mL X. Moreover, in experiment [4], the ORAC entry is given as “N/D (Activity lower than 0.05 units at a maximum assay concentration of 100 mM)”.
Consider `CC(C)C12CCC(C)(O)C1C2` (stereo not drawn) [Sabinene hydrate], for which the TBARS in experiment [1] came out at 97.2 ± 4.2 μmol BHTE/mL X. In addition, the RdP result in the experiment “Reducing power” is recorded as “N/D (Activity lower than 0.05 units at a maximum assay concentration of 100 mM)”. Moreover, the DPPH entry in experiment [2] is given as “N/D (Activity lower than 0.05 units at a maximum assay concentration of 100 mM)”. This compound came in with an ABTS in experiment [3] of 3.2 ± 0.2 μmol TE/mL X. Moreover, in the experiment “Chelating power”, the ChP was determined as 44.9 ± 3.7 μmol EDTAE/mL X. Besides, the ORAC in experiment [4] is given as 0.3 ± 0.0 μmol TE/μL X.
In experiment [1], `CC1=CCC(O)(C(C)C)CC1` (stereo not drawn) [Terpinen-4-ol] showed a TBARS of 50.2 ± 10.6 μmol BHTE/mL X. For the same compound, the RdP result in “Reducing power” is recorded as “N/D (Activity lower than 0.05 units at a maximum assay concentration of 100 mM)”. The DPPH in experiment [2] is reported as 0.3 ± 0.0 μmol TE/mL X. This compound came in with an ABTS in experiment [3] of 1.8 ± 0.1 μmol TE/mL X. The ChP in “Chelating power” stood at 10.3 ± 0.7 μmol EDTAE/mL X. This compound also displayed an ORAC in experiment [4] of 2.2 ± 0.1 μmol TE/μL X.
Regarding `C=CC(C)(CCC=C(C)C)OC(C)=O` (stereo not drawn) [linalyl acetate], in experiment [1], the TBARS stood at 19.6 ± 0.6 μmol BHTE/mL X. In addition, the RdP entry in “Reducing power” was “N/D (Activity lower than 0.05 units at a maximum assay concentration of 100 mM)”. The DPPH result in experiment [2] is given as “N/D (Activity lower than 0.05 units at a maximum assay concentration of 100 mM)”. Further, the ABTS in experiment [3] is listed as 0.3 ± 0.0 μmol TE/mL X. For the same compound, in the experiment “Chelating power”, the “Chelating power (ChP), result in words” value was “high ChP” and the ChP was 125.7 ± 9.4 μmol EDTAE/mL X. This compound came in with an ORAC in experiment [4] of 1.0 ± 0.1 μmol TE/μL X.
For `CC1=CCC2CC1C2(C)C` (stereo not drawn) [α-Pinene], in experiment [1], the TBARS worked out at 16.3 ± 0.5 μmol BHTE/mL X. Moreover, the RdP result in the experiment “Reducing power” was “N/D (Activity lower than 0.05 units at a maximum assay concentration of 100 mM)”. Further, in experiment [2], the DPPH was determined as 0.1 ± 0.0 μmol TE/mL X. Further, the ABTS entry in experiment [3] is listed as “N/D (Activity lower than 0.05 units at a maximum assay concentration of 100 mM)”. This compound had a ChP in the experiment “Chelating power” of 104.8 ± 7.0 μmol EDTAE/mL X. For the same compound, the ORAC in experiment [4] was determined as 0.2 ± 0.0 μmol TE/μL X.
As for `CC1=CC[C@@H](C(C)(C)O)CC1` [α-Terpineol], in experiment [1], the TBARS turned out to be 15.6 ± 0.5 μmol BHTE/mL X. Moreover, the RdP entry in “Reducing power” is “N/D (Activity lower than 0.05 units at a maximum assay concentration of 100 mM)”. Besides, the DPPH entry in experiment [2] was “N/D (Activity lower than 0.05 units at a maximum assay concentration of 100 mM)”. Besides, the ABTS in experiment [3] is 1.1 ± 0.1 μmol TE/mL X. Further, the ChP in “Chelating power” is 29.9 ± 1.9 μmol EDTAE/mL X. In experiment [4], the ORAC is recorded as 1.9 ± 0.1 μmol TE/μL X.
`CC1=CC=C(C(C)C)CC1` [α-terpinene]: in experiment [1], the TBARS result is reported as “N/D (Activity lower than 0.05 units at a maximum assay concentration of 100 mM)”. Besides, the RdP in “Reducing power” is 11,531.4 ± 637.1 μmol AAE/L X. The DPPH in experiment [2] worked out at 1.7 ± 0.1 μmol TE/mL X. In experiment [3], this compound came in with an ABTS of 24.6 ± 1.2 μmol TE/mL X. Also, in “Chelating power”, the “Chelating power (ChP), result in words” value was “high chelating activity” and the ChP was 385.6 ± 29.0 μmol EDTAE/mL X. In experiment [4], the ORAC was 0.4 ± 0.0 μmol TE/μL X.
In experiment [1], `C=C1CC/C=C(\C)CC[C@@H]2[C@@H]1CC2(C)C` [β-Caryophyllene] yielded a TBARS of 76.5 ± 3.4 μmol BHTE/mL X. Moreover, the RdP result in “Reducing power” is on record as “N/D (Activity lower than 0.05 units at a maximum assay concentration of 100 mM)”. Besides, the DPPH result in experiment [2] is on record as “N/D (Activity lower than 0.05 units at a maximum assay concentration of 100 mM)”. In addition, in experiment [3], the ABTS result is “N/D (Activity lower than 0.05 units at a maximum assay concentration of 100 mM)”. The compound further had a ChP in the experiment “Chelating power” of 31.6 ± 2.2 μmol EDTAE/mL X. In addition, the ORAC in experiment [4] amounted to 1.7 ± 0.1 μmol TE/μL X.
For `C=C1CCC2CC1C2(C)C` (stereo not drawn) [β-Pinene], the TBARS in experiment [1] was determined as 28.9 ± 1.9 μmol BHTE/mL X. In “Reducing power”, the RdP entry is given as “N/D (Activity lower than 0.05 units at a maximum assay concentration of 100 mM)”. This compound also showed a DPPH in experiment [2] of 0.1 ± 0.0 μmol TE/mL X. The compound also returned an ABTS in experiment [3] of 0.7 ± 0.0 μmol TE/mL X. Also, the ChP in “Chelating power” is reported as 11.7 ± 0.7 μmol EDTAE/mL X. Further, the ORAC entry in experiment [4] is given as “N/D (Activity lower than 0.05 units at a maximum assay concentration of 100 mM)”.
Consider `CC1=CCC(C(C)C)=CC1` [γ-terpinene], for which, in experiment [1], the “TBARS antioxidant activity, result in words” value is on record as “strong TBARS antioxidant activity” and the TBARS came to 273.2 ± 24.4 μmol BHTE/mL X. Moreover, the RdP in the experiment “Reducing power” worked out at 1990.6 ± 160.2 μmol AAE/L X. In experiment [2], this compound registered a DPPH of 2.1 ± 0.1 μmol TE/mL X. Besides, the ABTS in experiment [3] stood at 15.6 ± 0.7 μmol TE/mL X. This compound also had a ChP in the experiment “Chelating power” of 2.0 ± 0.1 μmol EDTAE/mL X. The compound further had an ORAC in experiment [4] of 1.1 ± 0.1 μmol TE/μL X.
